# Screening results deposited in PubChem by Broad Institute.
# A1 apoptosis 2 – A1 inhibitors via caspase activation, primary screen, cell-based, luminescence, HTS, two replicates; MEF A1-2A-BIM cells, caspase-Glo luminescence, 3 h; percent of clofoctol response, DMSO zero; caspase activation, % (test concentration not listed); 24,000 tested, under 10 active; in the data active = caspase activation above about 5.9%
#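 Evaluation: Caspase-3/7 activity from luminescence increase | Assay system: A1-2A-BIM mouse embryonic fibroblasts | Quantity: 2500 MEF cells/well | Medium: RPMI-1640 plus 10% FBS | Detection: Caspase-Glo 3/7 luminescence, 1 h at room temperature | Dosing: 50 nL compound per well, pinned | Timing: Cells settled overnight, compound exposure 3 h at 37 °C, 5% CO2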
# T cruzi intra – inhibitors of intracellular Trypanosoma cruzi, primary screen, cell-based, plate reader, single point, set 2. AID 651903, 2012. activity score (inhibition), % at 5.01 µM. 4.9% of 22,000 active. intracellular Trypanosoma cruzi in host cells; in the data active = activity score above about 55%;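 also: parasites and compound incubated about four days before reading; 0% = median of neutral control wells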
# INS-1E ATP HTS – protection of INS-1E cells from cytokine death, primary screen, ATP luminescence, single point. AID 488910, 2010. protection from cytokine-induced ATP loss, % at 10 µM. INS-1E cytokine-induced death, 48 h; normalised: neutral wells 0, positive control 100. 0.1% of 20,000 active;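 active = mean replicate protection from cytokine-induced ATP loss at least 50% and at least 75% of replicates each reaching 50%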
#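 assay system = INS-1E rat insulinoma cells | amount = 8000 cells per well | medium = phenol-red-free RPMI with 5% fetal bovine serum | doses = one compound concentration, pin transfer | timing = 48 h cytokine plus compound treatment, 10 min reagent incubation | also added = IL-1β, TNF-α and IFN-γ cytokine mix | signal = CellTiter-Glo luminescence measuring cellular ATP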
# * hit, by the source's call; x = no result given. The sample as a whole holds a higher share of hits than the screen did.
SMILES,A1 apoptosis 2,T cruzi intra,INS-1E ATP HTS
COc1ccc(S(=O)(=O)Nc2ccc3c(c2)C(=O)N([C@H](C)CO)C[C@@H](C)[C@@H](CN(C)Cc2ccc(Oc4ccccc4)cc2)O3)cc1,x,-12,-14
CCCC(O)C#Cc1cnc2c(c1)C(=O)N([C@H](C)CO)C[C@H](C)[C@H](CN(C)S(=O)(=O)c1cccs1)O2 (stereo not given in full),1,12,x
O=C(NO)c1cccc(C(=O)N/N=C/c2cc3c(cc2Br)OCO3)c1,x,1,0
C[C@@H]1CN([C@H](C)CO)C(=O)Cc2cc(NS(=O)(=O)c3ccc(F)cc3)ccc2O[C@@H]1CN(C)Cc1ccc(-c2ccccc2)cc1,x,68*,-25
C[C@@H]1CCCCO[C@H](CN(C)Cc2ccc(C(F)(F)F)cc2)[C@H](C)CN([C@H](C)CO)C(=O)c2cc(NC(=O)Nc3cccc4ccccc34)ccc2O1,1,x,x
Cc1nnc(Sc2ccc(/C=N/NC(=O)c3ccc(C(=O)NO)cc3)o2)n1C,1,-14,7
O=C(CCCCCCC(=O)Nc1ccccc1O)NN=C1CCCC1,x,-10,6
C[C@@H]1CN([C@H](C)CO)C(=O)Cc2cc(N(C)C)ccc2O[C@@H]1CN(C)Cc1ccc(Oc2ccccc2)cc1,-2,40,-51
C[C@@H]1CN([C@@H](C)CO)C(=O)Cc2cc(NS(=O)(=O)c3ccccc3)ccc2O[C@@H]1CN(C)Cc1ccc(Oc2ccccc2)cc1,0,45,-20
C[C@@H]1CCCCO[C@@H](CN(C)C(=O)Nc2ccc(F)cc2)[C@@H](C)CN([C@H](C)CO)C(=O)c2cc(NS(=O)(=O)c3ccc(Cl)cc3)ccc2O1,0,65*,-6
C[C@H](CO)N1C[C@H](C)[C@H](CN(C)Cc2ccc(C(=O)Nc3ccccc3N)cc2)Oc2ccc(NC(=O)Cc3cn(C)c4ccccc34)cc2CC1=O,x,34,40
CC(C)NC(=O)Nc1cccc2c1O[C@H](CN(C)Cc1ccc3c(c1)OCO3)[C@@H](C)CN([C@H](C)CO)C2=O,1,38,0
Cc1cc(C(=O)Nc2cccc3c2O[C@H](CN(C)Cc2ccc(-c4ccccc4)cc2)[C@H](C)CN([C@@H](C)CO)C3=O)n(C)n1,0,-26,-23
COC(=O)CCCCCCC(=O)N/N=C/c1ccc(N2CCCC2)cc1,1,-11,8
C[C@H](CO)N1C[C@H](C)[C@H](CN(C)Cc2ccc(C(F)(F)F)cc2)Oc2ccc(NC(=O)Nc3cccc4ccccc34)cc2C1=O,1,49,x
C[C@@H]1CN([C@H](C)CO)C(=O)c2cc(NC(=O)Cc3cn(C)c4ccccc34)ccc2O[C@H]1CN(C)Cc1ccc(-c2ccccc2)cc1,-2,13,-10
CC(C)NC(=O)Nc1ccc2c(c1)C(=O)N([C@@H](C)CO)C[C@H](C)[C@@H](CN(C)Cc1ccc(C(=O)Nc3ccccc3N)cc1)O2,x,58*,-15
C[C@H](CO)N1C[C@H](C)[C@H](CN(C)Cc2ccc(F)cc2)Oc2ncc(C#Cc3ccccc3)cc2C1=O,1,x,x
CC(C)(C)OC(=O)Nc1ccc(/C=N/NC(=O)c2ccccc2O)cc1,x,-7,-22
COc1ccc([C@@H]2C=C(C(=O)O)O[C@H](OCc3ccc(CO)cc3)C2)cc1,0,x,x
COc1ccc(S(=O)(=O)Nc2ccc3c(c2)CC(=O)N([C@@H](C)CO)C[C@@H](C)[C@@H](CN(C)S(=O)(=O)c2ccc(C)cc2)O3)cc1,x,63*,7
COC(=O)CCCCCCC(=O)N/N=C/c1ccc2ccccc2n1,-2,18,11
C[C@@H]1CN([C@H](C)CO)C(=O)Cc2cc(NC(=O)Nc3ccccc3)ccc2O[C@@H]1CN(C)Cc1ccc(C(=O)Nc2ccccc2N)cc1,-1,64*,0
COC(=O)CCCCCCC(=O)N/N=C/c1ccc(OCCCN(C)C)cc1,x,81*,9
C[C@@H]1CN([C@@H](C)CO)C(=O)c2cccc(NC(=O)Nc3ccccc3)c2O[C@@H]1CN(C)Cc1ccc(C(=O)Nc2ccccc2N)cc1,x,66*,46
SMILES,A1 apoptosis 2,T cruzi intra,INS-1E ATP HTS
C[C@@H]1CN([C@H](C)CO)C(=O)Cc2cc(NS(=O)(=O)c3ccc(Cl)cc3)ccc2O[C@@H]1CN(C)Cc1ccc(Cl)c(Cl)c1,x,67*,-65
O=C(NO)c1ccc(C(=O)N/N=C/c2cccc3ccccc23)cc1,x,9,-3
O=C(NO)c1cccc(C(=O)N/N=C/c2cccc(Br)c2)c1,0,1,-9
C[C@H](CO)N1C[C@H](C)[C@H](CN(C)Cc2ccc3c(c2)OCO3)Oc2ncc(-c3cccc(F)c3)cc2C1=O,0,25,-21
Cc1noc(C)c1S(=O)(=O)Nc1cccc2c1O[C@@H](CN(C)S(=O)(=O)c1ccccc1)[C@@H](C)CN([C@H](C)CO)C2=O,-1,-19,10
C[C@@H]1CN([C@@H](C)CO)C(=O)c2cccc(NS(=O)(=O)c3ccc(Cl)cc3)c2O[C@@H]1CN(C)Cc1ccc(C(=O)Nc2ccccc2N)cc1,x,39,35
